# Assay results taken from ChEMBL document CHEMBL3425419, “Developing new chemical tools for DNA methyltransferase 1 (DNMT 1): a small-molecule activity-based probe and novel tetrazole-containing inhibitors” (Bioorg Med Chem, 2015).
# Calls of active or inactive are those of the source.
# Tests used:
# [1] = target: DNA (cytosine-5)-methyltransferase 1 (Homo sapiens) (UniProt P26358); experiment: Inhibition of recombinant DNMT1 (unknown origin) after 90 mins by fluorescence assay
# [2] = system: MCF7; experiment: Cytotoxicity against human MCF7 cells after 72 hrs by XTT assay; format: functional; conditions: for GI50: MCF7, 72 h
# How it was run: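 MCF-7 breast cancer cells exposed to a range of compound concentrations, and growth read by XTT anti-proliferation assay. GI50 is defined as the concentration giving 50% growth inhibition, taken from dose–response plots.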
# [3] = system: MCF7; experiment: Induction of apoptosis in human MCF7 cells assessed as apoptotic cells at 10 uM after 6 hrs by FITC-Annexin V/propidium iodide staining-based FACS analysis relative to control; format: functional
# How it was run: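 Live MCF-7 cells treated with inhibitors at 10 µM, then stained with FITC Annexin V (apoptosis) and propidium iodide (cell death). Signals were quantified by flow cytometry against DMSO-treated cells.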
# [4] = system: MCF7; experiment: Induction of apoptosis in human MCF7 cells assessed as dead cells at 10 uM after 6 hrs by FITC-Annexin V/propidium iodide staining-based FACS analysis relative to control; format: functional
# How it was run: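 Live MCF-7 cells treated with compound at 10 µM, then stained with FITC-Annexin V (apoptotic cells) and propidium iodide (dead cells). Signals quantified by flow cytometry and read from histograms.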
# [5] = target: DNA (cytosine-5)-methyltransferase 1 (Homo sapiens) (UniProt P26358); experiment: Competitive inhibition of DNMT1 in (S)-Methyl 2-(2,5-dioxo-2,5-dihydro-1H-pyrrol-1-yl)-3-(5-(prop-2-yn-1-yloxy)-1H-indol-3-yl)propanoate labeled human MCF7 cells at 100 uM preincubated for 1 hr followed by cell labeling for 30 mins and clicked with TER-PEG-N3 measured after 2 hrs by Hoechst 33342 staining-based immunofluorescence assay
# How it was run: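 Live MCF-7 cells pretreated with competitor at 100 µM for 1 h, then given 5 µM alkyne probe for 30 min in the incubator. Cells were fixed (3.7% formaldehyde), permeabilised (0.1% Triton X-100), clicked with TER-PEG-N3, immunostained with anti-DNMT1 and Hoechst-stained. Imaging was by fluorescence microscopy in four channels (bright-field, probe, IF, nuclear).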
# [6] = target: DNA (cytosine-5)-methyltransferase 1 (Homo sapiens) (UniProt P26358); experiment: Competitive inhibition of DNMT1 in (S)-Methyl 2-(2,5-dioxo-2,5-dihydro-1H-pyrrol-1-yl)-3-(5-(prop-2-yn-1-yloxy)-1H-indol-3-yl)propanoate labeled human MCF7 cells at 50 to 500 uM preincubated for 1 hr followed by cell labeling for 1 hr and clicked with TER-biotin-N3 for 2 hrs and pull down by Western blot analysis; format: cell-based
# How it was run: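 Mammalian cells pretreated with competitor at 50, 100 or 500 µM. Their lysates were then labelled with 10 µM alkyne probe for 1 h at room temperature and clicked for 2 h with TER-Biotin-N3. DNMT1 (~183 kDa) was detected by pull-down and western blot, with DMSO as the negative control.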
# [7] = target: DNA (cytosine-5)-methyltransferase 1 (Homo sapiens) (UniProt P26358); experiment: Binding affinity to DNMT1 in human MCF7 cells at 10 uM preincubated for 1 hr post RG108, 1149 and (S)-Methyl 2-(2,5-dioxo-2,5-dihydro-1H-pyrrol-1-yl)-3-(4-(5-phenyl-2H-tetrazol-2-yl)phenyl)propanoate treatment followed by CuAAC click chemistry application measured after 2 hrs by gel fluorescence scanning assay; format: cell-based
# How it was run: (§1)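 Freshly prepared MCF-7 lysate (100 µg) labelled with 10 µM alkyne probe for 1 h at room temperature, then CuAAC click for 2 h. TER-PEG-N3 was used for in-gel fluorescence scanning, and TER-Biotin-N3 for pull-down followed by western blot against DNMT1. DMSO-treated cells served as the negative control.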
# [8] = target: DNA (cytosine-5)-methyltransferase 1 (Homo sapiens) (UniProt P26358); experiment: Binding affinity to DNMT1 in human MCF7 cells at 10 uM preincubated for 1 hr post RG108, 1149 and (S)-Methyl 2-(2,5-dioxo-2,5-dihydro-1H-pyrrol-1-yl)-3-(4-(5-phenyl-2H-tetrazol-2-yl)phenyl)propanoate treatment followed by clicked with TER-Biotin-N3 for 2 hrs and pull down by Western blot analysis; format: cell-based; how it was run: as §1
# [9] = Drug uptake in nucleus of human MCF7 cells at 5 uM preincubated for 30 hrs post RG108, 1149 and (S)-Methyl 2-(2,5-dioxo-2,5-dihydro-1H-pyrrol-1-yl)-3-(4-(5-phenyl-2H-tetrazol-2-yl)phenyl)propanoate treatment followed by clicked with TER-PEG-N3 measured after 2 hrs by Hoechst 33342 staining-based immunofluorescence assay; format: ADME, cell-based; conditions: mcf7, 2 h, in the assay text read “30 min” for “30 hrs”
# How it was run: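 MCF-7 cells incubated with 5 µM alkyne probe for 30 min in the incubator, fixed with 3.7% formaldehyde, permeabilised with 0.1% Triton X-100 and clicked with TER-PEG-N3. Anti-DNMT1 immunofluorescence and Hoechst nuclear staining followed. Localisation was read by fluorescence microscopy, with DMSO-only cells as control.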
# Chain of DNA (cytosine-5)-methyltransferase 1 (Homo sapiens) (P26358 whole entry): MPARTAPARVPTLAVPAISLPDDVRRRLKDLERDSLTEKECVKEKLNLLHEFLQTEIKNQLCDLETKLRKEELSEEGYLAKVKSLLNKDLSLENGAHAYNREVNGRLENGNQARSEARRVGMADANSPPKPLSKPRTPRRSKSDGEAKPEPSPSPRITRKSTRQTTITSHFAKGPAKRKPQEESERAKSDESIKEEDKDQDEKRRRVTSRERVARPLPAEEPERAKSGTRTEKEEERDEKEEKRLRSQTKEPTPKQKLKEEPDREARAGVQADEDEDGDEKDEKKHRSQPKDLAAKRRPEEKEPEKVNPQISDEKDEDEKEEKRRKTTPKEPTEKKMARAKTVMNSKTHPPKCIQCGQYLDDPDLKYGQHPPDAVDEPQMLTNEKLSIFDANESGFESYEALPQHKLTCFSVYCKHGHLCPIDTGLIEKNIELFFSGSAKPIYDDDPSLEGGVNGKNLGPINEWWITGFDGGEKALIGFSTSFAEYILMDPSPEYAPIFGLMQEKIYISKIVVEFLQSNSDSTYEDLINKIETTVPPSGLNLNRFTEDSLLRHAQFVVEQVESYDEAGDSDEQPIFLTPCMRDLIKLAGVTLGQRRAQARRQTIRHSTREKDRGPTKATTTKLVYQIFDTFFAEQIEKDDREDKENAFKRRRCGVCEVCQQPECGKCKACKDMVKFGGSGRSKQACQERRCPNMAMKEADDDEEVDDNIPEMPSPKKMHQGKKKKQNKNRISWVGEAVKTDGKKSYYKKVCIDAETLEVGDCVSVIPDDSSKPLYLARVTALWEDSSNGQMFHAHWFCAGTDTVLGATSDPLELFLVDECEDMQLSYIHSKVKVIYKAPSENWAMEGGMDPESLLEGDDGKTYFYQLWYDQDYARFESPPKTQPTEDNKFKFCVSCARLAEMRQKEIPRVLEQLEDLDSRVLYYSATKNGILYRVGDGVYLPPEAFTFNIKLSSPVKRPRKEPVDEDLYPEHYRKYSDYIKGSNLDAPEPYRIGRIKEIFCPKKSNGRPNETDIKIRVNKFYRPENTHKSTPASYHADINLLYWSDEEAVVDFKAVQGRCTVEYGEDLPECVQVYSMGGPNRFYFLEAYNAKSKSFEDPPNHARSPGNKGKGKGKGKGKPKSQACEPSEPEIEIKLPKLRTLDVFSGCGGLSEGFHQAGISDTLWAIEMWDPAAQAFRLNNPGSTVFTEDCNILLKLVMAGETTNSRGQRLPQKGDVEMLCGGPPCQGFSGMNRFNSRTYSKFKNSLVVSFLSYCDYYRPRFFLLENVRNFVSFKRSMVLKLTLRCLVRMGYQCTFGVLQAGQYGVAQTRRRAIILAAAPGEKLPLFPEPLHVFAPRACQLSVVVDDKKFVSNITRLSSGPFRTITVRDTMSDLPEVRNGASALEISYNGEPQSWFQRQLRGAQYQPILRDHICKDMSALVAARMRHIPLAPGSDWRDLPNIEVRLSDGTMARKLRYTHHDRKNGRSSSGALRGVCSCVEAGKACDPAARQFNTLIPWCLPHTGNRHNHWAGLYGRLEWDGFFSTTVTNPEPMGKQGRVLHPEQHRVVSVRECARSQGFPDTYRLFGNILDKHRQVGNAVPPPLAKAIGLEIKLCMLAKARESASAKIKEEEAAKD
SMILES,inhibition [1],growth inhibition (GI) [2],GI50 [2] [µM],Activity [3],Activity [4],inhibition [5],inhibition [6],Activity [7],Activity [8],Drug uptake [9]
COC(=O)[C@H](Cc1ccc(-n2nnc(-c3cc(F)cc(F)c3)n2)cc1)N1C(=O)C=CC1=O,Active,Dose-dependent effect,1.1,,,,,,,
COC(=O)[C@H](Cc1ccc(-n2nnc(-c3cc(C)cc(C)c3)n2)cc1)N1C(=O)C=CC1=O,Active,Dose-dependent effect,0.78,,,,,,,
CCCCCCOc1ccc(-c2nnn(-c3ccc(C[C@@H](C(=O)OC)N4C(=O)C=CC4=O)cc3)n2)cc1,Active,Dose-dependent effect,6.15,,,,,,,
O=C(O)[C@H](Cc1c[nH]c2ccccc12)N1C(=O)c2ccccc2C1=O,Active,,128,Active,Active,Active,Active,,,
C#CCOc1ccc2[nH]cc(C[C@@H](C(=O)OC)N3C(=O)C=CC3=O)c2c1,,Dose-dependent effect,0.29,61%,,,,inactive,Active,Active
O=C(O)[C@H](Cc1c[nH]c2ccccc12)N1C(=O)C=CC1=O,Active,,7.31,,,Active,Active,,,
COC(=O)[C@H](Cc1ccc(-n2nnc(-c3ccccc3)n2)cc1)N1C(=O)C=CC1=O,Active,Dose-dependent effect,0.3,Active,Active,Active,Active,,,

# Continued, in another order:
inhibition [1],SMILES,growth inhibition (GI) [2],GI50 [2] [µM],Activity [3],Activity [4],inhibition [5],inhibition [6],Activity [7],Activity [8],Drug uptake [9]
Active,COC(=O)[C@H](Cc1ccc(-n2nnc(-c3ccc(N(C)C)cc3)n2)cc1)N1C(=O)C=CC1=O,Dose-dependent effect,1.08,,,,,,,
Active,COC(=O)[C@H](Cc1ccc(-n2nnc(-c3ccncc3)n2)cc1)N1C(=O)C=CC1=O,Dose-dependent effect,1.86,,,,,,,
Active,COC(=O)[C@H](Cc1ccc(-n2nnc(-c3cccc4ccccc34)n2)cc1)N1C(=O)C=CC1=O,Dose-dependent effect,0.48,,,,,,,
Active,COC(=O)[C@H](Cc1ccc(-n2nnc(-c3ccc(C(F)(F)F)cc3)n2)cc1)N1C(=O)C=CC1=O,Dose-dependent effect,1.77,,,,,,,
Active,COC(=O)[C@H](Cc1ccc(-n2nnc(-c3ccc(F)cc3)n2)cc1)N1C(=O)C=CC1=O,Dose-dependent effect,1.16,,,,,,,
Active,COC(=O)[C@H](Cc1ccc(-n2nnc(-c3ccc(C(C)C)cc3)n2)cc1)N1C(=O)C=CC1=O,Dose-dependent effect,0.38,,,,,,,
Active,COC(=O)[C@H](Cc1ccc(-n2nnc(-c3ccc(OC)cc3)n2)cc1)N1C(=O)C=CC1=O,Dose-dependent effect,0.87,,,,,,,
Active,COC(=O)[C@H](Cc1ccc(-n2nnc(-c3ccc(OC(F)F)cc3)n2)cc1)N1C(=O)C=CC1=O,Dose-dependent effect,0.73,,,,,,,
